# Measurements gathered from unrelated publications.
# Protocols differ between the studies behind these lines. pEC50, pIC50: −log10 of the molar value.
# Effect on: cell growth or viability
SMILES,cell line,test,conditions,measurement,result
CCCCCCCSc1ccc(CC(C)NCC(O)c2cccc(Cl)c2)cc1 (stereo not drawn),HEK293,,,pIC50,< 5.00
Cc1cccc(-c2cccc(C)n2)n1.Cc1cccc(-c2cccc(C)n2)n1.F[P-](F)(F)(F)(F)F.F[P-](F)(F)(F)(F)F.[Ru+2].c1ccc2cc(-c3nc4c5cccnc5c5ncccc5c4[nH]3)ccc2c1,SK-MEL-28,resazurin,dark,pEC50,4.50
N.N.[Cl][Pt][Cl],SK-MEL-28,resazurin,dark,pEC50,5.51
Cc1cc(O)cc2c(C3CCN(CC4CCN(C(=O)/C=C/c5ccc(Cl)c(Cl)c5)CC4)CC3)c[nH]c12,HEK293,,,pIC50,< 5.00
Cc1cccc2[nH]cc(CNCC3(N4CCCC4)COC3)c12,T98G,,"30 µM, 48 h",viability,60.1%
N.N.[Cl][Pt][Cl],NCI-H1975,MTT,72 h,pIC50,5.22
O=S(=O)([O-])C(F)(F)F.OCc1ccnc(-c2cc(CO)ccn2)c1.[Ru+2].c1cc[cH-]c1.c1ccc(P(c2ccccc2)c2ccccc2)cc1,HEK293,MTT,48 h,pIC50,5.17
Cc1c(C)c2c(c(C)c1O)CC[C@](C)(C(=O)NC1CCC(CN3CCC(c4c[nH]c5ccccc45)CC3)CC1)O2 (stereo partly drawn),HEK293,,,pIC50,< 5.00
Cc1cccc(-n2ncc(Cl)c(Cl)c2=O)c1,NCI-H1975,resazurin,96 h,pIC50,6.85
N.N.[Cl][Pt][Cl],HEK293,MTT,72 h,pIC50,4.55
CNCCN(C)C(=O)Oc1c(Cl)c(C)nc(C)c1-c1ccc(Oc2ccc(OC(F)(F)F)cc2)cc1,HEK293,,,pIC50,< 5.00
Cc1ccc2c(CNCC3(N4CCCC4)COC3)c[nH]c2c1,T98G,,"30 µM, 48 h",viability,98.5%
